# Compounds with a hit are over-represented: about 2.9% of the library has one in this group of screens.
# DENV2 CPE – inhibitors of DENV2 cytopathic effect, primary screen, cell-based, plate reader, single concentration; hit rate 1.7% among 350,000; DENV2-infected cells, cytopathic effect rescue; CPE inhibition, % at 9.99 µM; in the data active = CPE inhibition above about 20%, passing the limit was not always enough; inconclusive = no clear call, values can overlap the other calls; tested in BHK-21 cells;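 note: 0% = median of neutral control wells and 100% = median of positive control wells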
# E-selectin induc – E-selectin induction in HUVECs, primary screen, imaging, HUVEC, immunofluorescence imaging, single point | activation, % at 7.58 µM | normalized: neutral wells 0, TNF-alpha wells 100 | P16581 | hit rate 0.37% among 260,000;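 active = mean E-selectin-positive cell signal at least 10% of the positive control, reached in at least 60% of replicates, without over 20% cell loss; inconclusive = no rule given, readout overlaps actives, possibly toxicity-flagged; inactive = the rest, including those meeting only one limit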
#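 Test system: HUVEC; input: 3,000 HUVEC/well; measured by: immunofluorescence imaging; read-out: % PE-positive cells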
# SIRT5 inh – SIRT5 desuccinylase inhibitors, primary screen, biochemical, fluorescence imaging, single point, set 5 | NAD-dependent protein deacylase sirtuin-5, mitochondrial (Homo sapiens), Q9NXA8 | Purified SirT5, succinyl-peptide AMC, trypsin-coupled fluorescence | inhibition, % at 15 µM | hit rate 1.1% among 330,000; in the data active = inhibition above about 15%; inconclusive = no clear call, values can overlap the other calls
# Target sequence (Q9NXA8 whole entry, looked up): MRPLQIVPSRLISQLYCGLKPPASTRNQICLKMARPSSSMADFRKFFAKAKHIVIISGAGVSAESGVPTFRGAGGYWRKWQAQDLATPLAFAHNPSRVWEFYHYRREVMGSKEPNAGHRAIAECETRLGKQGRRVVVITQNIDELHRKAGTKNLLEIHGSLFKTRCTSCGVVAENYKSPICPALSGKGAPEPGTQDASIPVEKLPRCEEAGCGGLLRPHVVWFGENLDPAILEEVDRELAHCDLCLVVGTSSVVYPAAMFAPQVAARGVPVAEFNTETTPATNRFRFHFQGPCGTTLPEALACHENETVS
# * = called active by the depositor; ? = inconclusive; . = no result shown; ! = not confirmed by another sample.
SMILES,DENV2 CPE,E-selectin induc,SIRT5 inh
CC(Sc1nc2ncc(Cl)cc2[nH]1)C(=O)Nc1ccc(C(N)=O)cc1 (stereo not drawn),118*,.,-6
C[C@@H]1CN([C@@H](C)CO)C(=O)c2cc(NC(=O)c3ccccc3)ccc2O[C@@H](C)CCCCO[C@H]1CN(C)Cc1ccc(C(F)(F)F)cc1,49*,0,-8
CCC(=O)N1[C@@H]2Cn3c(ccc(C4=CCCCC4)c3=O)[C@H]1[C@@H](C(=O)N[C@H](C)c1ccccc1)[C@@H]2CO,-1,-1,-7
CCOC(=O)Cn1cc(C#N)c2cccc(CC)c21,0,0,24*
CO[C@@H]1CN(C)C(=O)c2cc(NS(C)(=O)=O)ccc2OC[C@H](C)N(C(=O)CN(C)C)C[C@@H]1C,76*,0,1
CCOC(=O)C1CCN(C(=O)CCCNC(=O)Cn2cnc3sc(C)c(C)c3c2=O)CC1,?,3,-6
O=C(O)CSc1cc(C(=O)c2ccccc2O)cn2c(=O)c3c4c(sc3nc12)CCCC4,0,.,37*
CCOC(=O)c1c(NC(=O)CC)sc2c1CCN(Cc1ccccc1)C2,-3,0,2
O=C(/C=C/c1ccco1)N(Cc1ccc(Cl)cc1)C1CCS(=O)(=O)C1 (stereo not drawn),-5,0,57*
Cc1cccc(C(O)(C(=O)NNc2ccc3ccccc3n2)c2cccc(C)c2)c1,.,1,.
CN(C)c1ccc(-c2cccc(C3CC=CC4C3C(=O)N(Cc3ccccc3)C4c3ccc(C(F)(F)F)cc3)c2)cc1 (stereo not drawn),.,0,.
COc1cc2c(cc1NC(=O)CN(C)Cc1ccc(OC)c(OC)c1)oc1ccccc12,-3,.,-4
CCNC(=S)N/N=C/c1ccc(C(=O)O)cc1,7,1,2
O=C1NC(=Nc2ccccc2)S/C1=C\c1cccnc1,16,.,1
C[C@H]1CN([C@@H](C)CO)C(=O)Cc2cc(NS(C)(=O)=O)ccc2O[C@@H]1CN(C)Cc1ccc(C(F)(F)F)cc1,14,0,1
Cc1ccccc1S(=O)(=O)N1CCCCN2[C@H](C1)[C@@H](c1ccc(-c3cncnc3)cc1)[C@@H]2CO,-9,-1,10
O=C(CCc1nnc2ccc(NCc3ccccc3Cl)nn12)NC1CCCCC1,13,.,1
C[C@H](CO)N1C[C@H](C)[C@@H](CN(C)C(=O)Nc2cccc(C(F)(F)F)c2)OCc2ccccc2-c2c(n(C)c3ccccc23)C1=O,11,1,7
CCNC(=O)C[C@H]1CC[C@H]2[C@H](COc3ccc(NC(=O)c4ccc(F)c(F)c4)cc3C(=O)N2C)O1,88*,0,1
CC(=O)Nc1cc(-c2ccc(C(=O)NC3CC3)cc2)cn2c(-c3cccc(C(C)=O)c3)cnc12,1,0,0
CCCCC1=CC2=CC(=O)C(C)(OC(=O)CC)C(=O)C2=CN1c1cccc(C#N)c1 (stereo not drawn),26*,1,-2
COc1ccc2c3c([nH]c2c1)[C@H](CO)N(Cc1ccccc1F)CC31CN(C(=O)C2CCCC2)C1,24*,0,0
CCc1ccc(C(=O)CN2C(=O)NC3(CCCCCC3)C2=O)cc1,-11,0,-2
CCOc1ccc(C(=O)NCCc2cnc[nH]2)cc1,-3,0,-3
CN(C)C(=N)c1n[nH]nc1SCc1ccccc1,4,.,0
SMILES,DENV2 CPE,E-selectin induc,SIRT5 inh
CCOc1ccccc1NC(=O)C1CCCN(S(=O)(=O)c2cccc3cccnc23)C1 (stereo not drawn),9,0,.
O=C(C1=C[C@H](C2CC2)C[C@H](OCCCCO)O1)N1CCN(Cc2ccc3c(c2)OCO3)CC1,1,0,5
COc1ccc(NC(=O)N(C)C[C@@H]2Oc3cc(C#CCC(C)C)ccc3S(=O)(=O)N([C@H](C)CO)C[C@@H]2C)cc1,4,0,31*
Cc1cc2c(NCCc3ccccc3)ncnc2s1,-4,.,-3
COc1ccc(-c2cc(C)no2)cc1S(=O)(=O)N1CCN(c2ccccn2)CC1,-2,.,0
CN(CC(=O)Nc1c(Cl)cccc1Cl)C(=O)c1ccc(NS(=O)(=O)c2ccc3[nH]c(=O)[nH]c3c2)cc1,40*,.,-3
Cc1ccc(S(=O)(=O)N(C)C[C@@H]2OCCCC[C@@H](C)Oc3ccc(NC(=O)Nc4ccc(C(F)(F)F)cc4)cc3C(=O)N([C@H](C)CO)C[C@H]2C)cc1,10,.,-1
O=C(Nc1ccc2c(c1)OCO2)N1C[C@@H]2N[C@H](C1)C2c1ccc(C=Cc2ccccc2)cc1 (stereo partly drawn),-3,0,17*!
CC1(C)NC(=O)N(CCOCCOc2ccccc2-c2ccccc2)C1=O,.,.,26*
Cc1cc2nc(-c3ccc[nH]c3=O)n(Cc3cccc(F)c3)c2cc1C,3,1,-3
CCOc1ccc(S(=O)(=O)Nc2ccccc2C(=O)N(C)C2CCN(C)CC2)cc1,-8,.,-2
C[C@H]1CN([C@@H](C)CO)C(=O)c2cc(NS(C)(=O)=O)ccc2O[C@@H]1CN(C)Cc1ccc(C(F)(F)F)cc1,11,-2,3
CCOc1ccc(Nc2nc3c(C)cccc3cc2C#N)cc1,?,2,-5
Cn1cnc(S(=O)(=O)Nc2ccccc2N2CCOCC2)c1,-1,.,15*
CCc1ccc(C2C(C#N)=C(N)N(N(C)C)C3=C2C(=O)CCC3)cc1 (stereo not drawn),-3,0,-3
Cc1cc2nc(SCC(=O)O)nc(C)c2cc1C,8,.,-1
O=C(O)CCN1C(=O)c2ccc(NC(=O)CSc3ccc(Cl)cc3)cc2C1=O,8,.,-2
CO[C@H]1CN(C)C(=O)c2ccc(NC(=O)c3cnccn3)cc2OC[C@H](C)NC[C@H]1C,53*,0,3
COC(=O)N1[C@H](C)C=C[C@]1(Cc1ccccc1)C(=O)O,?,0,.
CCCNC(=O)N1CC2(C1)[C@H](c1ccccc1)[C@@H](CO)N2C(=O)C1CCCCC1,7,0,-3

# From PubChem
